# According to ChEMBL document CHEMBL4689842, “EUbOPEN Chemogenomics Library wave 1” (2021):
# How the values were obtained:
# Assay type in all cases: toxicity, cell-based
# U2OS = experiment: Incucyte cell viability with U2OS; settings: human, 10 µM, compound concentration 10 uM; further: filed as whole numbers so only -1 and 0 and 1 occur
# HEK-293T = experiment: Incucyte cell viability with HEK293T; settings: human, 10 µM, compound concentration 10 uM; further: filed as whole numbers so only -1 and 0 and 1 occur
# Fibroblast [1] = experiment: Incucyte cell viability with human fibroblast; settings: 10 µM, compound concentration 10 uM; further: filed as whole numbers so only -1 and 0 and 1 occur
# Fibroblast [2] = experiment: Multiplex assay against human fibroblast
# Outline: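 Values for tubulin, mitochondrial-mass and membrane-permeability phenotypes are per cents of cells with healthy nuclei. These cells were identified by CellPathfinder machine-learning gating of live cells that had been stained at seeding with Hoechst33342, BioTracker Green Microtubule Cytoskeleton Dye, MitoTracker Red and Annexin V Alexa Fluor 680 and imaged on a CQ1 microscope at 37°C and 5% CO2 after compound addition. The gating first set Hoechst high-intensity objects apart from normal cells, then split normal cells into healthy, pyknosed or fragmented nuclei, and pyknosed cells into mitotic or apoptotic.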
# [3] = 0 h, replicate number 1, timepoint 0 hours
# [4] = 6 h, replicate number 2, timepoint 6 hours
# [5] = 12 h, replicate number 1, timepoint 12 hours
# [6] = 18 h, replicate number 1, timepoint 18 hours
# [7] = 24 h, replicate number 1, timepoint 24 hours
# [8] = 12 h, 1 µM, compound concentration 1 uM, replicate 1
# [9] = 12 h, 1 µM, compound concentration 1 uM, replicate 2
# [10] = 12 h, 10 µM, compound concentration 10 uM, replicate 1
# [11] = 12 h, 10 µM, compound concentration 10 uM, replicate 2
# [12] = 24 h, 1 µM, compound concentration 1 uM, replicate 1
# [13] = 24 h, 1 µM, compound concentration 1 uM, replicate 2
# [14] = 24 h, 10 µM, compound concentration 10 uM, replicate 1
# [15] = 24 h, 10 µM, compound concentration 10 uM, replicate 2
# [16] = 48 h, 1 µM, compound concentration 1 uM, replicate 1
# [17] = 48 h, 1 µM, compound concentration 1 uM, replicate 2
# [18] = 48 h, 10 µM, compound concentration 10 uM, replicate 1
# [19] = 48 h, 10 µM, compound concentration 10 uM, replicate 2
smiles,measurement,setting,value
CN(c1cc(C(F)(F)F)nc(OCCC(=O)O)n1)c1cccc2c1CCC2,Growth Rate,U2OS; [3],0
same,Growth Rate,U2OS; [4],0
same,Growth Rate,U2OS; [5],0
same,Growth Rate,U2OS; [6],0
same,Growth Rate,U2OS; [7],0
same,Growth Rate,HEK-293T; [3],0
same,Growth Rate,HEK-293T; [4],0
same,Growth Rate,HEK-293T; [5],1
same,Growth Rate,HEK-293T; [6],1
same,Growth Rate,HEK-293T; [7],1
same,Growth Rate,Fibroblast [1]; [3],1
same,Growth Rate,"Fibroblast [1]; 0 h, replicate number 2, timepoint 0 hours",0
same,Growth Rate,"Fibroblast [1]; 6 h, replicate number 1, timepoint 6 hours",0
same,Growth Rate,Fibroblast [1]; [5],1
same,Growth Rate,Fibroblast [1]; [6],0
same,Growth Rate,Fibroblast [1]; [7],0
same,Growth Rate,"Fibroblast [1]; 24 h, replicate number 2, timepoint 24 hours",1
same,Population Apoptotic (%),Fibroblast [2]; [8],70%
same,Population Fragmented Nuclei (%),Fibroblast [2]; [8],18%
same,Population Healthy Nuclei (%),Fibroblast [2]; [8],47%
same,Population Hoechst High Intensity Objects (%),Fibroblast [2]; [8],11%
same,Population Membrane Permeable-Phenotype (%),Fibroblast [2]; [8],17%
same,Population Mitochondria Different-Phenotype (%),Fibroblast [2]; [8],6%
same,Population Mitotic Cells (%),Fibroblast [2]; [8],29%
same,Population Normal (%),Fibroblast [2]; [8],88%
same,Population Pyknosed Nuclei (%),Fibroblast [2]; [8],33%
same,Population Tubulin-Different-Phenotype (%),Fibroblast [2]; [8],27%
same,Total Cell Count,Fibroblast [2]; [8],136
same,Population Apoptotic (%),Fibroblast [2]; [9],0%
same,Population Fragmented Nuclei (%),Fibroblast [2]; [9],9%
same,Population Healthy Nuclei (%),Fibroblast [2]; [9],80%
same,Population Hoechst High Intensity Objects (%),Fibroblast [2]; [9],12%
same,Population Membrane Permeable-Phenotype (%),Fibroblast [2]; [9],4%
same,Population Mitochondria Different-Phenotype (%),Fibroblast [2]; [9],20%
same,Population Mitotic Cells (%),Fibroblast [2]; [9],100%
same,Population Normal (%),Fibroblast [2]; [9],87%
same,Population Pyknosed Nuclei (%),Fibroblast [2]; [9],9%
same,Population Tubulin-Different-Phenotype (%),Fibroblast [2]; [9],28%
same,Total Cell Count,Fibroblast [2]; [9],65
same,Population Apoptotic (%),Fibroblast [2]; [10],61%
same,Population Fragmented Nuclei (%),Fibroblast [2]; [10],23%
same,Population Healthy Nuclei (%),Fibroblast [2]; [10],49%
same,Population Hoechst High Intensity Objects (%),Fibroblast [2]; [10],11%
same,Population Membrane Permeable-Phenotype (%),Fibroblast [2]; [10],25%
same,Population Mitochondria Different-Phenotype (%),Fibroblast [2]; [10],6%
same,Population Mitotic Cells (%),Fibroblast [2]; [10],38%
same,Population Normal (%),Fibroblast [2]; [10],88%
same,Population Pyknosed Nuclei (%),Fibroblast [2]; [10],27%
same,Population Tubulin-Different-Phenotype (%),Fibroblast [2]; [10],26%
same,Total Cell Count,Fibroblast [2]; [10],172
same,Population Apoptotic (%),Fibroblast [2]; [11],0%
same,Population Fragmented Nuclei (%),Fibroblast [2]; [11],13%
same,Population Healthy Nuclei (%),Fibroblast [2]; [11],86%
same,Population Hoechst High Intensity Objects (%),Fibroblast [2]; [11],14%
same,Population Membrane Permeable-Phenotype (%),Fibroblast [2]; [11],4%
same,Population Mitochondria Different-Phenotype (%),Fibroblast [2]; [11],10%
same,Population Mitotic Cells (%),Fibroblast [2]; [11],0%
same,Population Normal (%),Fibroblast [2]; [11],85%
same,Population Pyknosed Nuclei (%),Fibroblast [2]; [11],0%
same,Population Tubulin-Different-Phenotype (%),Fibroblast [2]; [11],30%
same,Total Cell Count,Fibroblast [2]; [11],71
same,Population Apoptotic (%),Fibroblast [2]; [12],54%
same,Population Fragmented Nuclei (%),Fibroblast [2]; [12],26%
same,Population Healthy Nuclei (%),Fibroblast [2]; [12],46%
same,Population Hoechst High Intensity Objects (%),Fibroblast [2]; [12],11%
same,Population Membrane Permeable-Phenotype (%),Fibroblast [2]; [12],28%
same,Population Mitochondria Different-Phenotype (%),Fibroblast [2]; [12],7%
same,Population Mitotic Cells (%),Fibroblast [2]; [12],45%
same,Population Normal (%),Fibroblast [2]; [12],88%
same,Population Pyknosed Nuclei (%),Fibroblast [2]; [12],27%
same,Population Tubulin-Different-Phenotype (%),Fibroblast [2]; [12],30%
same,Total Cell Count,Fibroblast [2]; [12],129
same,Population Apoptotic (%),Fibroblast [2]; [13],0%
same,Population Fragmented Nuclei (%),Fibroblast [2]; [13],4%
same,Population Healthy Nuclei (%),Fibroblast [2]; [13],95%
same,Population Hoechst High Intensity Objects (%),Fibroblast [2]; [13],8%
same,Population Membrane Permeable-Phenotype (%),Fibroblast [2]; [13],2%
same,Population Mitochondria Different-Phenotype (%),Fibroblast [2]; [13],13%
same,Population Mitotic Cells (%),Fibroblast [2]; [13],0%
same,Population Normal (%),Fibroblast [2]; [13],91%
same,Population Pyknosed Nuclei (%),Fibroblast [2]; [13],0%
same,Total Cell Count,Fibroblast [2]; [13],68
same,Population Apoptotic (%),Fibroblast [2]; [14],56%
same,Population Fragmented Nuclei (%),Fibroblast [2]; [14],14%
same,Population Healthy Nuclei (%),Fibroblast [2]; [14],60%
same,Population Hoechst High Intensity Objects (%),Fibroblast [2]; [14],7%
same,Population Membrane Permeable-Phenotype (%),Fibroblast [2]; [14],21%
same,Population Mitochondria Different-Phenotype (%),Fibroblast [2]; [14],3%
same,Population Mitotic Cells (%),Fibroblast [2]; [14],43%
same,Population Normal (%),Fibroblast [2]; [14],92%
same,Population Pyknosed Nuclei (%),Fibroblast [2]; [14],25%
same,Population Tubulin-Different-Phenotype (%),Fibroblast [2]; [14],34%
same,Total Cell Count,Fibroblast [2]; [14],198
same,Population Apoptotic (%),Fibroblast [2]; [15],0%
same,Population Fragmented Nuclei (%),Fibroblast [2]; [15],13%
same,Population Healthy Nuclei (%),Fibroblast [2]; [15],81%
same,Population Hoechst High Intensity Objects (%),Fibroblast [2]; [15],13%
same,Population Membrane Permeable-Phenotype (%),Fibroblast [2]; [15],3%
same,Population Mitochondria Different-Phenotype (%),Fibroblast [2]; [15],13%
same,Population Mitotic Cells (%),Fibroblast [2]; [15],100%
same,Population Normal (%),Fibroblast [2]; [15],86%
same,Population Pyknosed Nuclei (%),Fibroblast [2]; [15],5%
same,Population Tubulin-Different-Phenotype (%),Fibroblast [2]; [15],44%
same,Total Cell Count,Fibroblast [2]; [15],79
same,Population Apoptotic (%),Fibroblast [2]; [16],51%
same,Population Fragmented Nuclei (%),Fibroblast [2]; [16],35%
same,Population Healthy Nuclei (%),Fibroblast [2]; [16],41%
same,Population Hoechst High Intensity Objects (%),Fibroblast [2]; [16],20%
same,Population Membrane Permeable-Phenotype (%),Fibroblast [2]; [16],32%
same,Population Mitochondria Different-Phenotype (%),Fibroblast [2]; [16],2%
same,Population Mitotic Cells (%),Fibroblast [2]; [16],48%
same,Population Normal (%),Fibroblast [2]; [16],79%
same,Population Pyknosed Nuclei (%),Fibroblast [2]; [16],23%
same,Population Tubulin-Different-Phenotype (%),Fibroblast [2]; [16],38%
same,Total Cell Count,Fibroblast [2]; [16],147
same,Population Apoptotic (%),Fibroblast [2]; [17],33%
same,Population Fragmented Nuclei (%),Fibroblast [2]; [17],19%
same,Population Healthy Nuclei (%),Fibroblast [2]; [17],76%
same,Population Hoechst High Intensity Objects (%),Fibroblast [2]; [17],10%
same,Population Membrane Permeable-Phenotype (%),Fibroblast [2]; [17],16%
same,Population Mitochondria Different-Phenotype (%),Fibroblast [2]; [17],0%
same,Population Mitotic Cells (%),Fibroblast [2]; [17],66%
same,Population Normal (%),Fibroblast [2]; [17],90%
same,Population Pyknosed Nuclei (%),Fibroblast [2]; [17],4%
same,Population Tubulin-Different-Phenotype (%),Fibroblast [2]; [17],30%
same,Total Cell Count,Fibroblast [2]; [17],80
same,Population Apoptotic (%),Fibroblast [2]; [18],54%
same,Population Fragmented Nuclei (%),Fibroblast [2]; [18],25%
same,Population Healthy Nuclei (%),Fibroblast [2]; [18],67%
same,Population Hoechst High Intensity Objects (%),Fibroblast [2]; [18],14%
same,Population Membrane Permeable-Phenotype (%),Fibroblast [2]; [18],14%
same,Population Mitochondria Different-Phenotype (%),Fibroblast [2]; [18],3%
same,Population Mitotic Cells (%),Fibroblast [2]; [18],45%
same,Population Normal (%),Fibroblast [2]; [18],85%
same,Population Pyknosed Nuclei (%),Fibroblast [2]; [18],7%
same,Population Tubulin-Different-Phenotype (%),Fibroblast [2]; [18],19%
same,Total Cell Count,Fibroblast [2]; [18],175
same,Population Apoptotic (%),Fibroblast [2]; [19],40%
same,Population Fragmented Nuclei (%),Fibroblast [2]; [19],22%
same,Population Healthy Nuclei (%),Fibroblast [2]; [19],73%
same,Population Hoechst High Intensity Objects (%),Fibroblast [2]; [19],10%
same,Population Membrane Permeable-Phenotype (%),Fibroblast [2]; [19],15%
same,Population Mitochondria Different-Phenotype (%),Fibroblast [2]; [19],4%
same,Population Mitotic Cells (%),Fibroblast [2]; [19],60%
same,Population Normal (%),Fibroblast [2]; [19],89%
same,Population Pyknosed Nuclei (%),Fibroblast [2]; [19],4%
same,Population Tubulin-Different-Phenotype (%),Fibroblast [2]; [19],34%
same,Total Cell Count,Fibroblast [2]; [19],125
